20 compounds from ChEMBL document CHEMBL2424583, “Structure-activity relationship and in vitro and in vivo evaluation of the potent cytotoxic anti-microtubule agent N-(4-methoxyphenyl)-N,2,6-trimethyl-6,7-dihydro-5H-cyclopenta[d]pyrimidin-4-aminium chloride and its analogues as antitumor agents” (J Med Chem, 2013) can be followed below.

The structures appear in SMILES notation. Active and inactive are the calls of the source. The rule behind the calls is not given here.

Assay [1] deals with MDA-MB-435. The assay is described as follows: Cytotoxicity against human MDA-MB-435 cells assessed as growth inhibition after 48 hrs by SRB assay. The assay is classed as functional, cell-based. The following applies: MDA-MB-435, 48 h. (In general: Sulforhodamine B stains cellular protein and so reports cell mass.)
A short description of assay [2]: Induction of microtubule depolymerization in rat A10 cells after 18 hrs by indirect immunofluorescence assay. It is filed as cell-based. In short, it runs like this: (§1)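 A-10 cells were exposed to vehicle or compound for 18 h, fixed, and microtubules were visualized by indirect immunofluorescence. EC50 is the concentration causing about 50% microtubule loss, from at least three independent experiments.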

Assay [3] relates to A10. The assay is described as follows: Induction of microtubule depolymerization in rat A10 cells up to 10 uM after 18 hrs by indirect immunofluorescence assay. It is filed as cell-based. Summed up: as §1
Assay [4] has as its target Tubulin (Sus scrofa) (UniProt P02554+P02550). Nature of the assay: Displacement of [3H]-colchicine from pig brain tubulin at 1 uM after 10 mins by scintillation counting analysis relative to control. On the technique in general: Displacement assays read how much labelled ligand stays bound in the presence of the test substance.
In assay [5] the test system is A10. Nature of the assay: Induction of microtubule depolymerization in rat A10 cells up to 40 uM after 18 hrs by indirect immunofluorescence assay. The assay is classed as cell-based. Summed up: as §1

Tubulin (Sus scrofa), sequence (P02550 whole entry, looked up): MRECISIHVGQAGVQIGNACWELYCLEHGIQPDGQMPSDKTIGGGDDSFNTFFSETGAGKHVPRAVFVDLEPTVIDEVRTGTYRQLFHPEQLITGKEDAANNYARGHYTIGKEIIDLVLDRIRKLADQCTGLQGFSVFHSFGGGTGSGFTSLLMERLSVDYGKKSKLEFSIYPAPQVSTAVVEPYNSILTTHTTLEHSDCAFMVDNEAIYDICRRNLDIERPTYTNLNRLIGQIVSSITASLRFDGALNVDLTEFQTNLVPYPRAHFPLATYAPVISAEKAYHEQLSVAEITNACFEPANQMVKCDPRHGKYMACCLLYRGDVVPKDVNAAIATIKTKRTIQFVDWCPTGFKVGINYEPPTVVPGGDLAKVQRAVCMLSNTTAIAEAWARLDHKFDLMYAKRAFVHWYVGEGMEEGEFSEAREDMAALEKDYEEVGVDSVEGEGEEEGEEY
Tubulin (Sus scrofa), sequence (P02554 whole entry, looked up): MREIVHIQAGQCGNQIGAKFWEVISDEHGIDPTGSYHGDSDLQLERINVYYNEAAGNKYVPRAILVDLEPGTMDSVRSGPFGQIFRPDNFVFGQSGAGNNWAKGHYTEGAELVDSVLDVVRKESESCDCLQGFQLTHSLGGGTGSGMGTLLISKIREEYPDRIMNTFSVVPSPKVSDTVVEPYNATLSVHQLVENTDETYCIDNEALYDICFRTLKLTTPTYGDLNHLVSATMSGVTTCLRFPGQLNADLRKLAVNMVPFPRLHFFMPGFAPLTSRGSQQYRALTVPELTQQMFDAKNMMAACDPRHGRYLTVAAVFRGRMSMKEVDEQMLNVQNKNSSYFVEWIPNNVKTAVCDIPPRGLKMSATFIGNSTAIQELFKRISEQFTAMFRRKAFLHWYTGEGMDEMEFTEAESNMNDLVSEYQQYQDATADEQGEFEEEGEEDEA

As usually defined, the IC50 is the midpoint of a concentration-inhibition curve. The term EC50 denotes the concentration at which the effect is half-maximal. Higher therefore signals a need for much substance. Take `Cc1ccc(N(C)c2nc(C)nc3c2CCC3)cc1`: in assay [1], the IC50 is 360 nM. This compound registered an EC50 in assay [2] of 10500 nM.

For the compound `COc1ccc(N(C)c2nc(C)nc3c2C(C)CC3)cc1` (racemic), the IC50 in assay [1] came to 18.8 nM. The compound also returned an EC50 in assay [2] of 47 nM.

In the case of `COc1ccccc1N(C)c1nc(N)nc2c1CCC2`, the result in assay [3] was inactive. In assay [1], the IC50 is over 1000 nM.

`CSc1ccc(N(C)c2ncnc3c2CCC3)cc1`: in assay [1], the IC50 is 42.8 nM. This compound also came in with a half-maximal effective concentration (EC50) in assay [2] of 675 nM.

For `CN(c1ccc(Cl)cc1)c1ncnc2c1CCC2`, in assay [3], the outcome was inactive.

By inhibition is commonly meant the relative decrease from the control value, in per cent. Low readings indicate a weak effect, high ones a strong effect. Turning to `COc1ccc(/C=C\c2cc(OC)c(OC)c(OC)c2)cc1O` [COMBRETASTATIN A4], the inhibition in assay [4] amounted to 80%. This compound returned an EC50 in assay [2] of 7 nM.

For `COc1ccc(Nc2nc(N)nc3c2CC(C)C3)cc1` (racemic), the outcome in assay [5] was inactive. Moreover, the IC50 in assay [1] was over 10000 nM.

Regarding `C=CC1Cc2nc(C)nc(N(C)c3ccc(OC)cc3)c2C1` (racemic), the IC50 in assay [1] turned out to be 73.2 nM. In assay [2], the midpoint of the response, the EC50, lay at 140 nM.

Turning to `COc1cccc(N(C)c2nc(N)nc3c2CCC3)c1`, the outcome in assay [3] was inactive. Moreover, the IC50 in assay [1] is over 1000 nM.

Turning to `Cc1nc2c(c(N(C)c3ccc(Cl)cc3)n1)CC(C)C2` (racemic), in assay [5], the outcome was inactive. Besides, the IC50 in assay [1] was found to be 2300 nM.

With `Cc1nc2c(c(N(C)c3cccc(Br)c3)n1)CC(C)C2` (racemic), the IC50 in assay [1] is 1500 nM. Also, the EC50 in assay [2] amounted to 15000 nM.

As for `CSc1ccc(N(C)c2nc(C)nc3c2CC(C)C3)cc1` (racemic), the IC50 in assay [1] was 15.6 nM. The same compound gave an EC50 in assay [2] of 64 nM.

Consider `C=CC1Cc2nc(N)nc(N(C)c3ccc(OC)cc3)c2C1` (racemic), for which the IC50 in assay [1] was 205 nM. In assay [2], this compound yielded an EC50 of 899 nM.

Regarding `COc1ccc(N(C)c2nc(N)nc3c2CCC3)cc1`, the IC50 in assay [1] worked out at 16.7 nM. Moreover, the EC50 in assay [2] came out at 110 nM.

Consider `CCOc1ccc(N(C)c2ncnc3c2CCC3)cc1`, for which the half-inhibitory concentration (IC50) in assay [1] was determined as 48.7 nM. Moreover, the response in assay [2] was half-maximal at 730 nM (EC50).

`CCOc1ccc(N(C)c2nc(N)nc3c2CCC3)cc1`: the IC50 in assay [1] was determined as 20.3 nM. In addition, the response in assay [2] was half-maximal at 148 nM (EC50).

With `Cc1ccc(N(C)c2ncnc3c2CCC3)cc1`, the outcome in assay [3] was inactive.

Consider `COc1ccc(N(C)c2nc(N)nc3c2CC(C)C3)cc1` (racemic), for which the IC50 in assay [1] was 29.9 nM. In addition, the EC50 in assay [2] stood at 143 nM.

In the case of `CCOc1ccc(N(C)c2nc(C)nc3c2CCC3)cc1`, in assay [1], the concentration for half-maximal inhibition (IC50) amounted to 15.1 nM. A half-maximal response in assay [2] (EC50) required 64 nM.

For the compound `COc1ccc(N(C)c2ncnc3c2CCC3)cc1`, the IC50 in assay [1] turned out to be 43 nM. This compound also had an EC50 in assay [2] of 655 nM.
